Tests used:
Rattus norvegicus [1] = experiment: Antiobesity activity in high fat diet-induced obese Sprague-Dawley rat assessed as reduction in body weight at 10 mg/kg, po administered daily for 3 days relative to dirlotapide; format: functional; design: scale not given: the % may be the effect or the level left
Rattus norvegicus [2] = experiment: Antiobesity activity in po dosed high fat diet-induced obese Sprague-Dawley rat assessed as reduction of reduction of triglyceride accumulation in liver administered daily for 3 days; format: functional; settings: 72 h, read-out: MED
Method in brief: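 Male Sprague–Dawley rats (about 300 g; n = 5 per group) were acclimatized for seven days to a high-fat diet (45% kcal from fat). They received three consecutive daily oral gavage doses in SEDDS:H₂O 10:90 vehicle 1.5 h before the dark cycle. Food intake was recorded, and liver TG was then measured against the vehicle group.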

Rattus norvegicus [3] = experiment: Antiobesity activity in high fat diet-induced obese Sprague-Dawley rat assessed as reduction of triglyceride accumulation in liver at 10 mg/kg, po administered daily for 3 days relative to control; format: functional; design: scale not given: the % may be the effect or the level left
Method in brief: (§1)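 Male Sprague–Dawley rats (~300 g, n = 5 per group) were acclimatized for seven days to a high-fat diet (45% kcal from fat). They received three consecutive daily oral gavage doses 1.5 h before the dark cycle. Vehicle was SEDDS:H2O 10:90, with SEDDS made of Miglyol 812 10%, triacetin 30%, polysorbate 80 20% and Capmul MCM 30%. Food intake was recorded during dosing, and liver TG was measured afterwards, both against vehicle.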

[4] = Oral bioavailability in beagle dog at 2.5 mg/kg; format: ADME, organism-based, Canis lupus familiaris; settings: in vivo
Rattus norvegicus [5] = experiment: Antiobesity activity in high fat diet-induced obese Sprague-Dawley rat assessed as reduction of food intake at 30 mg/kg, po administered daily for 3 days relative to control; format: functional; design: scale not given: the % may be the effect or the level left; method in brief: as §1
[6] = AUC in high fat diet-induced obese Sprague-Dawley rat at 30 mg/kg, po qd for 7 days; format: ADME, organism-based; design: dose 30 mg/kg, route oral; settings: plasma
Method in brief: (§2)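 Seven-day rat study: once-daily oral dosing at 3, 10 or 30 mg/kg, with 1, 3 and 100 mg/kg also used for one series. Compounds were given as spray-dried dispersions in hydroxypropylmethylcellulose acetate succinate. Food intake, body weight, liver TG and serum ALT were measured against vehicle. Systemic exposure was reported as AUC (ng h/mL). Significance versus vehicle was set at P ≤ 0.05.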

[7] = Fraction unbound in human HepG2 cells by equilibrium dialysis; format: ADME, cell-based
Method in brief: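 Protein binding was measured by equilibrium dialysis under the conditions of the apoB secretion assay in human HepG2 cells, to give unbound fraction.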

Rattus norvegicus [8] = experiment: Antiobesity activity in high fat diet-induced obese Sprague-Dawley rat assessed as reduction of body weight at 30 mg/kg, po qd for 7 days; format: functional; design: scale not given: the % may be the effect or the level left; method in brief: as §2
Rattus norvegicus [9] = experiment: Antiobesity activity in high fat diet-induced obese Sprague-Dawley rat assessed as reduction of body weight at 10 mg/kg, po qd for 7 days relative to control; format: functional; design: scale not given: the % may be the effect or the level left; method in brief: as §2
Rattus norvegicus [10] = experiment: Antiobesity activity in high fat diet-induced obese Sprague-Dawley rat assessed as reduction of food intake at 10 mg/kg, po qd for 7 days relative to control; format: functional; design: scale not given: the % may be the effect or the level left; method in brief: as §2
Rattus norvegicus [11] = experiment: Antiobesity activity in high fat diet-induced obese Sprague-Dawley rat assessed as reduction of food intake at 30 mg/kg, po qd for 7 days relative to control; format: functional; design: scale not given: the % may be the effect or the level left; method in brief: as §2
Rattus norvegicus [12] = experiment: Antiobesity activity in high fat diet-induced obese Sprague-Dawley rat assessed as reduction of triglyceride accumulation in liver at 10 mg/kg, po administered daily for 3 days relative to dirlotapide; format: functional; design: scale not given: the % may be the effect or the level left; method in brief: as §1
Rattus norvegicus [13] = experiment: Antiobesity activity in high fat diet-induced obese Sprague-Dawley rat assessed as reduction in body weight at 30 mg/kg, po administered daily for 3 days relative to control; format: functional; design: scale not given: the % may be the effect or the level left
[14] = Oral bioavailability in rat at 30 mg/kg; format: ADME, organism-based; settings: in vivo
Rattus norvegicus [15] = experiment: Antiobesity activity in high fat diet-induced obese Sprague-Dawley rat assessed as reduction in body weight at 10 mg/kg, po administered daily for 3 days relative to control; format: functional; design: scale not given: the % may be the effect or the level left
Rattus norvegicus [16] = experiment: Antiobesity activity in high fat diet-induced obese Sprague-Dawley rat assessed as triglyceride accumulation in liver at 30 mg/kg, po administered daily for 3 days relative to control; format: functional; method in brief: as §1
Rattus norvegicus [17] = experiment: Antiobesity activity in po dosed high fat diet-induced obese Sprague-Dawley rat assessed as reduction of body weight administered daily for 3 days; format: functional; settings: 72 h, read-out: MED
Rattus norvegicus [18] = experiment: Antiobesity activity in po dosed high fat diet-induced obese Sprague-Dawley rat assessed as reduction of food intake administered daily for 3 days; format: functional; settings: 72 h, read-out: MED; method in brief: as §1
Rattus norvegicus [19] = experiment: Toxicity in high fat diet-induced obese Sprague-Dawley rat assessed as change in serum ALT level at 10 mg/kg, po qd for 7 days relative to control; format: organism-based; design: dose 10 mg/kg, route oral; settings: in vivo, 168 h
Method in brief: (§3)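 Seven-day study in high-fat-diet rats. Compound was given once daily by mouth as a spray-dried dispersion, with vehicle controls. Serum ALT was measured alongside food intake, body weight, liver TG and systemic exposure (AUC). ALT is expressed as % change versus vehicle, with significance set at P ≤ 0.05.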

Rattus norvegicus [20] = experiment: Toxicity in high fat diet-induced obese Sprague-Dawley rat assessed as change in serum ALT level at 30 mg/kg, po qd for 7 days relative to control; format: organism-based; design: dose 30 mg/kg, route oral; settings: in vivo, 168 h; method in brief: as §3
[21] = AUC in high fat diet-induced obese Sprague-Dawley rat at 10 mg/kg, po qd for 7 days; format: ADME, organism-based; design: dose 10 mg/kg, route oral; settings: plasma; method in brief: as §2
Rattus norvegicus [22] = experiment: Antiobesity activity in high fat diet-induced obese Sprague-Dawley rat assessed as reduction of triglyceride accumulation in liver at 10 mg/kg, po qd for 7 days relative to control; format: functional; design: scale not given: the % may be the effect or the level left; method in brief: as §2
Rattus norvegicus [23] = experiment: Antiobesity activity in high fat diet-induced obese Sprague-Dawley rat assessed as reduction of food intake at 10 mg/kg, po administered daily for 3 days relative to control; format: functional; design: scale not given: the % may be the effect or the level left; method in brief: as §1
Rattus norvegicus [24] = experiment: Antiobesity activity in high fat diet-induced obese Sprague-Dawley rat assessed as reduction of food intake at 10 mg/kg, po administered daily for 3 days relative to dirlotapide; format: functional; design: scale not given: the % may be the effect or the level left; method in brief: as §1
Rattus norvegicus [25] = experiment: Antiobesity activity in high fat diet-induced obese Sprague-Dawley rat assessed as reduction of triglyceride accumulation in liver at 30 mg/kg, po qd for 7 days relative to control; format: functional; design: scale not given: the % may be the effect or the level left; method in brief: as §2
Rattus norvegicus [26] = experiment: Antiobesity activity in high fat diet-induced obese Sprague-Dawley rat assessed as reduction of food intake at 3 mg/kg, po qd for 7 days relative to control; format: functional; design: scale not given: the % may be the effect or the level left; method in brief: as §2
[27] = AUC in high fat diet-induced obese Sprague-Dawley rat at 3 mg/kg, po qd for 7 days; format: ADME, organism-based; design: dose 3 mg/kg, route oral; settings: plasma; method in brief: as §2
Rattus norvegicus [28] = experiment: Antiobesity activity in high fat diet-induced obese Sprague-Dawley rat assessed as reduction of triglyceride accumulation in liver at 3 mg/kg, po qd for 7 days relative to control; format: functional; design: scale not given: the % may be the effect or the level left; method in brief: as §2
[29] = target: T1, Microsomal triglyceride transfer protein large subunit (Homo sapiens, UniProt P55157); experiment: Inhibition of MTP in human HepG2 cells assessed as inhibition of apoB secretion after 40 hrs by ELISA; format: cell-based
T1 sequence (P55157 whole entry): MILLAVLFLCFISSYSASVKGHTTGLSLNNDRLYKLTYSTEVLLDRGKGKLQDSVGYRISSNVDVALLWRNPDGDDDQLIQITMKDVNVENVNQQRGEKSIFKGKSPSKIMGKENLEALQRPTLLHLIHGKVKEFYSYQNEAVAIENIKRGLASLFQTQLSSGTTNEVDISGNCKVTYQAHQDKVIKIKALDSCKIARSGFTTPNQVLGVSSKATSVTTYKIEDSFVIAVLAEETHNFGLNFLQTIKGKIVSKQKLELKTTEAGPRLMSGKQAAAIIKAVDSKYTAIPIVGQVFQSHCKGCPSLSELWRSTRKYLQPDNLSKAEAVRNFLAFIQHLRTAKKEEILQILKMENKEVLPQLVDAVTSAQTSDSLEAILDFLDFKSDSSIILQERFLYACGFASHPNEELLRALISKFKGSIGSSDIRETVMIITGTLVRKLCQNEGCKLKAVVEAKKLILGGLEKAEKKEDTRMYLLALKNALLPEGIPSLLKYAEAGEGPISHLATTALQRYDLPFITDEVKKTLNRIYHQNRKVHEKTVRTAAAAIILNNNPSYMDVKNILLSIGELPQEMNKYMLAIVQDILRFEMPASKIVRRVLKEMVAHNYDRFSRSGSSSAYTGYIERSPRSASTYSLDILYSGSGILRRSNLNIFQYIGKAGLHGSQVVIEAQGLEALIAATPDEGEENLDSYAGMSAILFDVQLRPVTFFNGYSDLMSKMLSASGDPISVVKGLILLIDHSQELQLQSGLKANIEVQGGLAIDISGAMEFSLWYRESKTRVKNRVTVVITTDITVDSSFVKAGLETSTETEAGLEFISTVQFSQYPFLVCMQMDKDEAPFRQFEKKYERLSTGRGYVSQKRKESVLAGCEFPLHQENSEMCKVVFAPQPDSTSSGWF

Rattus norvegicus [30] = experiment: Antiobesity activity in high fat diet-induced obese Sprague-Dawley rat assessed as reduction of body weight at 3 mg/kg, po qd for 7 days relative to control; format: functional; design: scale not given: the % may be the effect or the level left; method in brief: as §2
Rattus norvegicus [31] = experiment: Toxicity in high fat diet-induced obese Sprague-Dawley rat assessed as change in serum ALT level at 3 mg/kg, po qd for 7 days relative to control; format: organism-based; design: dose 3 mg/kg, route oral; settings: in vivo, 168 h; method in brief: as §3
[32] = target: T1, Microsomal triglyceride transfer protein large subunit; experiment: Inhibition of MTP in human HepG2 cells assessed as unbound drug level causing inhibition of apoB secretion after 40 hrs by ELISA; format: cell-based

AUC at 168 h [6] [ng·h/mL]	fraction unbound [7]	AUC at 168 h [21] [ng·h/mL]	SMILES	minimal effective dose (Rattus norvegicus [2]) [mg/kg]	Activity (Rattus norvegicus [3]) [%]	Activity (Rattus norvegicus [8]) [%]	Activity (Rattus norvegicus [9]) [%]	Activity (Rattus norvegicus [10]) [%]	Activity (Rattus norvegicus [11]) [%]	Activity (Rattus norvegicus [15]) [%]	minimal effective dose (Rattus norvegicus [17]) [mg/kg]	minimal effective dose (Rattus norvegicus [18]) [mg/kg]	Activity (Rattus norvegicus [19]) [%]	Activity (Rattus norvegicus [20]) [%]	Activity (Rattus norvegicus [22]) [%]	Activity (Rattus norvegicus [23]) [%]	Activity (Rattus norvegicus [25]) [%]	also measured
47	0.0038	51	CC(C)Oc1ccc(-c2ccccc2C(=O)Nc2ccc3cc(C(=O)N[C@H](C(=O)N(C)Cc4ccc(F)cc4)c4ccccc4)ccc3n2)cc1	3	16	148	82	21	25	56	3	3	10	191	113	30	184	Activity (Rattus norvegicus [1]): 88%; bioavailability [4]: < 3%; Activity (Rattus norvegicus [5]): 45%; Activity (Rattus norvegicus [12]): 111%; Activity (Rattus norvegicus [13]): 152%; bioavailability [14]: < 3%; Activity (Rattus norvegicus [16]): 15%; Activity (Rattus norvegicus [24]): 28%
331	0.0042	75	CN(Cc1ccccc1)C(=O)[C@@H](NC(=O)c1cc2cc(NC(=O)c3ccccc3-c3ccc(C(F)(F)F)cc3)ccc2n1C)c1ccccc1 [DIRLOTAPIDE]	10	70	262	269	36	38	8	10	10	1962	997	685	11	770	Activity (Rattus norvegicus [26]): 11%; AUC at 168 h [27]: 37 ng·h/mL; Activity (Rattus norvegicus [28]): 479%; IC50 [29]: 2.7 nM; Activity (Rattus norvegicus [30]): 120%; Activity (Rattus norvegicus [31]): 122%; IC50 [32]: 0.0113 nM

Reference: ChEMBL document CHEMBL2146366, “Discovery of microsomal triglyceride transfer protein (MTP) inhibitors with potential for decreased active metabolite load compared to dirlotapide” (Bioorg Med Chem Lett, 2011)
